The record followed here is ChEMBL document CHEMBL3822431, “Hydroxychalcone inhibitors of Streptococcus mutans glucosyl transferases and biofilms as potential anticaries agents” (Bioorg Med Chem Lett, 2016).

Assay [1] deals with T1, Glucosyltransferase-I (Streptococcus mutans serotype c (strain ATCC 700610 / UA159)) (UniProt P08987).
T1 sequence (whole entry): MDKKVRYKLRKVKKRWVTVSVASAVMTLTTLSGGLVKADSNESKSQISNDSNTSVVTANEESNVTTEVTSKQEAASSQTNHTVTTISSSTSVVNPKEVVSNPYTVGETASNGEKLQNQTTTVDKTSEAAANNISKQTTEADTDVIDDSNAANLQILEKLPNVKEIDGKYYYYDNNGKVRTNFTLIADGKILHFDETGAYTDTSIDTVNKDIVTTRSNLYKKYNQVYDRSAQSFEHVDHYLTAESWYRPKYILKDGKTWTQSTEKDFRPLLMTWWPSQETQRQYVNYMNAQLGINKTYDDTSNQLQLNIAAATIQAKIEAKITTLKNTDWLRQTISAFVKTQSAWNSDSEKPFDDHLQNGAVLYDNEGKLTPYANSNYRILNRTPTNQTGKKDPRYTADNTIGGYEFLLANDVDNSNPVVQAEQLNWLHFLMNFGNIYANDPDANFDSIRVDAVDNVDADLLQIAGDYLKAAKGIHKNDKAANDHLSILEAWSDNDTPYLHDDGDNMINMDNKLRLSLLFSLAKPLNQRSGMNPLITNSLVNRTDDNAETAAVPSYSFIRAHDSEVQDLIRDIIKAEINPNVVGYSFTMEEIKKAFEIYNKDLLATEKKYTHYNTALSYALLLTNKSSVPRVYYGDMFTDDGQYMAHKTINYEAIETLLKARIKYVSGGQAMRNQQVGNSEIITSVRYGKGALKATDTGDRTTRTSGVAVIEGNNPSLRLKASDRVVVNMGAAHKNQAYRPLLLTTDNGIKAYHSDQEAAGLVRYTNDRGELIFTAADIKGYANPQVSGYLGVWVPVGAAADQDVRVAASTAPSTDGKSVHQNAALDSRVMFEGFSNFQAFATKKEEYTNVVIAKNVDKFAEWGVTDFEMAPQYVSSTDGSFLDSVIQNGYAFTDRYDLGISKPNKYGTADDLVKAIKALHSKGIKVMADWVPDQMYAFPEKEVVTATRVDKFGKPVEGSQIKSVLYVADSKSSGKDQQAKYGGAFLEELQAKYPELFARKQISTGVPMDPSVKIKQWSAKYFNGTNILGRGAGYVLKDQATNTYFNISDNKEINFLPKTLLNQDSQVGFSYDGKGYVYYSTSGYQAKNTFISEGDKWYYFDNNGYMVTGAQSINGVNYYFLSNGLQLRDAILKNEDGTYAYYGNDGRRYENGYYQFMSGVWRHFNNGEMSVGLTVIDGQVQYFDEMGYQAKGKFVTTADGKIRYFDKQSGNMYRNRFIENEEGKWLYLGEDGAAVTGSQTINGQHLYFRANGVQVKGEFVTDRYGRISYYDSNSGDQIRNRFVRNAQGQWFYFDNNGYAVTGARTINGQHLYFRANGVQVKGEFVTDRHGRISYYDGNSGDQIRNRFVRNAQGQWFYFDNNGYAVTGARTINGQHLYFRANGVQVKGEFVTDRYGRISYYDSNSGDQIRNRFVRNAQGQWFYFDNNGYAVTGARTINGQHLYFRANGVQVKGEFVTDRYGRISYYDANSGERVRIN
The experiment in a line: Inhibition of Wild-type Streptococcus mutans UA159 glucosyltransferase B by zymography. A digest of the protocol:
(§1)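 S. mutans UA159 wild type co-incubated with compound at different concentrations; Gtfs concentrated from supernatants, separated by SDS-PAGE and assayed by zymography, glucan band intensity reflecting enzyme activity.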

The target of assay [2] is T2, Glucosyltransferase-SI (Streptococcus mutans serotype c (strain ATCC 700610 / UA159)) (UniProt P13470).
T2 sequence (whole entry): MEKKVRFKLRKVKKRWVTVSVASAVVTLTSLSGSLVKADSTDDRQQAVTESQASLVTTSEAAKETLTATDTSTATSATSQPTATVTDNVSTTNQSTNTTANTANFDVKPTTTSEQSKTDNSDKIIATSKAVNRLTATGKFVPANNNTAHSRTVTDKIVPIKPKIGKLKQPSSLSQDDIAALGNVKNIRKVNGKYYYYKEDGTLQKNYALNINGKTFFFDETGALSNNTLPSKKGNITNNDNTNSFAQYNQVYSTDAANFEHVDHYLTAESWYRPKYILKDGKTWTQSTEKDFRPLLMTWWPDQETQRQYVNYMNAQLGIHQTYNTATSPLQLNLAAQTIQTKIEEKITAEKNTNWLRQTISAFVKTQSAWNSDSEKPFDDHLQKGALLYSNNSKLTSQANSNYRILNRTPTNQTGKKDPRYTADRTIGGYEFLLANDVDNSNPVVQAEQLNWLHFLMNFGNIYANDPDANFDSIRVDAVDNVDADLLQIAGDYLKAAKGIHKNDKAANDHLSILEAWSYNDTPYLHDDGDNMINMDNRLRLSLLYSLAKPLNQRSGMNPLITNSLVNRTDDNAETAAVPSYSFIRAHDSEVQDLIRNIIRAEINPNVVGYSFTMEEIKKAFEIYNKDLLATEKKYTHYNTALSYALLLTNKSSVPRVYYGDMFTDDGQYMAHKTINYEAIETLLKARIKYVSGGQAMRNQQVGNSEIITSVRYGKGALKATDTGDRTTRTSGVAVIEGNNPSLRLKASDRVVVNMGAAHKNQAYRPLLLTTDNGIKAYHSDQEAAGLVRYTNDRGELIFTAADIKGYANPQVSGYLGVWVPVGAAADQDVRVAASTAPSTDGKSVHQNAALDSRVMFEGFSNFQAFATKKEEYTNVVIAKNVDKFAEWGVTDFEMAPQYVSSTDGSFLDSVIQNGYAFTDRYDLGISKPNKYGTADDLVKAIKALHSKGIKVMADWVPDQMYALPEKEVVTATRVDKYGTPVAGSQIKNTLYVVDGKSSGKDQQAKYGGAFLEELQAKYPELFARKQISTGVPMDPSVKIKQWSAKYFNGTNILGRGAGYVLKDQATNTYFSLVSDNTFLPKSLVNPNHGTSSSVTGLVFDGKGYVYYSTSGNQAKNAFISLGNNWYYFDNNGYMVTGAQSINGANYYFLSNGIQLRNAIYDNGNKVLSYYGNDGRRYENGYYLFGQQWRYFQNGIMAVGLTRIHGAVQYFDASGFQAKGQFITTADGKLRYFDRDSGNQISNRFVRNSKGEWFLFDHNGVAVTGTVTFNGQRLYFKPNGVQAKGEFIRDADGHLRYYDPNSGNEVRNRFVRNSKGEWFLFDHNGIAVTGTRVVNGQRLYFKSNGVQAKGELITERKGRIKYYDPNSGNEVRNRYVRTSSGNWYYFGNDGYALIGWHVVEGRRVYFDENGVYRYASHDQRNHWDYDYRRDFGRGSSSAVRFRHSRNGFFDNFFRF
The experiment in a line: Inhibition of Wild-type Streptococcus mutans UA159 glucosyltransferase C by zymography. An outline of the steps: as §1

Each structure is given as a SMILES string.

On to `O=C(/C=C\c1ccc(O)cc1O)c1cccc(O)c1`, for which the inhibition entry in assay [1] and in assay [2] was “Dose-dependent effect” throughout.
